Source: ChEMBL document CHEMBL4715736, “Identification of anticancer agents based on the thieno[2,3-b]pyridine and 1H-pyrazole molecular scaffolds” (2016)

Legend:
Type in all cases: functional
[1] = test system: SR; experiment: Growth inhibition of human SR cells assessed as cell growth at 0.01 uM incubated for 48 hrs by sulforhodamine B assay relative to control; details: read-out: Activity
[2] = test system: NCI-H460; experiment: Growth inhibition of human NCI-H460 cells assessed as cell growth at 0.01 uM incubated for 48 hrs by sulforhodamine B assay relative to control; details: read-out: Activity
[3] = test system: SNB-19; experiment: Growth inhibition of human SNB-19 cells assessed as cell growth at 0.01 uM incubated for 48 hrs by sulforhodamine B assay relative to control; details: read-out: Activity
[4] = test system: K562; experiment: Growth inhibition of human K562 cells assessed as cell growth at 0.1 uM incubated for 48 hrs by sulforhodamine B assay relative to control; details: read-out: Activity
[5] = test system: SF-268; experiment: Growth inhibition of human SF-268 cells assessed as cell growth at 0.1 uM incubated for 48 hrs by sulforhodamine B assay relative to control; details: read-out: Activity
[6] = test system: IGROV-1; experiment: Growth inhibition of human IGROV-1 cells assessed as cell growth at 0.1 uM incubated for 48 hrs by sulforhodamine B assay relative to control; details: read-out: Activity
[7] = test system: ACHN; experiment: Growth inhibition of human ACHN cells assessed as cell growth at 0.1 uM incubated for 48 hrs by sulforhodamine B assay relative to control; details: read-out: Activity
[8] = test system: Hs-578T; experiment: Growth inhibition of human Hs-578T cells assessed as cell growth at 0.1 uM incubated for 48 hrs by sulforhodamine B assay relative to control; details: read-out: Activity
[9] = test system: RPMI-8226; experiment: Growth inhibition of human RPMI-8226 cells assessed as cell growth at 1 uM incubated for 48 hrs by sulforhodamine B assay relative to control; details: read-out: Activity
[10] = test system: HCT-15; experiment: Growth inhibition of human HCT-15 cells assessed as cell growth at 1 uM incubated for 48 hrs by sulforhodamine B assay relative to control; details: read-out: Activity
[11] = test system: SW-620; experiment: Growth inhibition of human SW-620 cells assessed as cell growth at 1 uM incubated for 48 hrs by sulforhodamine B assay relative to control; details: read-out: Activity
[12] = test system: M14; experiment: Growth inhibition of human M14 cells assessed as cell growth at 1 uM incubated for 48 hrs by sulforhodamine B assay relative to control; details: read-out: Activity
[13] = test system: MDA-MB-435; experiment: Growth inhibition of human MDA-MB-435 cells assessed as cell growth at 1 uM incubated for 48 hrs by sulforhodamine B assay relative to control; details: read-out: Activity
[14] = test system: OVCAR-8; experiment: Growth inhibition of human OVCAR-8 cells assessed as cell growth at 1 uM incubated for 48 hrs by sulforhodamine B assay relative to control; details: read-out: Activity
[15] = test system: RXF 393; experiment: Growth inhibition of human RXF 393 cells assessed as cell growth at 1 uM incubated for 48 hrs by sulforhodamine B assay relative to control; details: read-out: Activity
[16] = test system: BT-549; experiment: Growth inhibition of human BT-549 cells assessed as cell growth at 1 uM incubated for 48 hrs by sulforhodamine B assay relative to control; details: read-out: Activity
[17] = test system: A549; experiment: Growth inhibition of human A549/ATCC cells assessed as cell growth at 100 uM incubated for 48 hrs by sulforhodamine B assay relative to control; details: read-out: Activity
Procedure, shortened: (§1)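 NCI Developmental Therapeutics Program NCI60 panel. Compounds that were active in the 10 µM one-dose screen went on to dose–response testing. Growth at each concentration is expressed relative to untreated control (100%). GI50 (concentration giving 50% of maximal inhibition of proliferation) and TGI (concentration giving total growth inhibition) were derived from the curves.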

[18] = test system: HCT-15; experiment: Growth inhibition of human HCT-15 cells assessed as cell growth at 100 uM incubated for 48 hrs by sulforhodamine B assay relative to control; details: read-out: Activity
[19] = test system: SNB-19; experiment: Growth inhibition of human SNB-19 cells assessed as cell growth at 100 uM incubated for 48 hrs by sulforhodamine B assay relative to control; details: read-out: Activity
[20] = test system: SNB-75; experiment: Growth inhibition of human SNB-75 cells assessed as cell growth at 100 uM incubated for 48 hrs by sulforhodamine B assay relative to control; details: read-out: Activity
[21] = test system: MDA-MB-435; experiment: Growth inhibition of human MDA-MB-435 cells assessed as cell growth at 100 uM incubated for 48 hrs by sulforhodamine B assay relative to control; details: read-out: Activity
[22] = test system: OVCAR-3; experiment: Growth inhibition of human OVCAR-3 cells assessed as cell growth at 100 uM incubated for 48 hrs by sulforhodamine B assay relative to control; details: read-out: Activity
[23] = test system: SN12C; experiment: Growth inhibition of human SN12C cells assessed as cell growth at 100 uM incubated for 48 hrs by sulforhodamine B assay relative to control; details: read-out: Activity
[24] = test system: MDA-MB-468; experiment: Growth inhibition of human MDA-MB-468 cells assessed as cell growth at 100 uM incubated for 48 hrs by sulforhodamine B assay relative to control; details: read-out: Activity
[25] = test system: SR; experiment: Growth inhibition of human SR cells incubated for 48 hrs by sulforhodamine B assay
Procedure, shortened: (§2)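 NCI DTP 60-line human tumour panel. Dose-response curves were run only for ligands active in the initial 10 µM screen. GI50 (concentration giving 50% of maximal inhibition of proliferation) and TGI (concentration giving total growth inhibition) were derived from these curves.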

[26] = test system: A549; experiment: Growth inhibition of human A549/ATCC cells incubated for 48 hrs by sulforhodamine B assay; details: for CC50: read-out: LC50 (the source's name); procedure, shortened: as §1
[27] = test system: COLO 205; experiment: Growth inhibition of human COLO 205 cells incubated for 48 hrs by sulforhodamine B assay; procedure, shortened: as §1
[28] = test system: KM12; experiment: Growth inhibition of human KM12 cells incubated for 48 hrs by sulforhodamine B assay
Procedure, shortened: (§3)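 NCI60 panel at the NCI Developmental Therapeutics Program. Only compounds active in the 10 µM screen went to dose-response testing. GI50, the concentration giving 50% of maximal inhibition of proliferation, and TGI, the concentration giving total growth inhibition, were derived from the dose-response curves.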

[29] = test system: SK-MEL-2; experiment: Growth inhibition of human SK-MEL-2 cells incubated for 48 hrs by sulforhodamine B assay; procedure, shortened: as §2
[30] = test system: ACHN; experiment: Growth inhibition of human ACHN cells incubated for 48 hrs by sulforhodamine B assay; details: for CC50: read-out: LC50 (the source's name); procedure, shortened: as §1
[31] = test system: CAKI-1; experiment: Growth inhibition of human CAKI-1 cells incubated for 48 hrs by sulforhodamine B assay; details: for CC50: read-out: LC50 (the source's name); procedure, shortened: as §1
[32] = test system: DU-145; experiment: Growth inhibition of human DU-145 cells incubated for 48 hrs by sulforhodamine B assay; details: for CC50: read-out: LC50 (the source's name); procedure, shortened: as §1
[33] = test system: MCF7; experiment: Growth inhibition of human MCF7 cells incubated for 48 hrs by sulforhodamine B assay; details: for CC50: read-out: LC50 (the source's name); procedure, shortened: as §3
[34] = test system: UACC-62; experiment: Growth inhibition of human UACC-62 cells assessed as cell growth at 100 uM incubated for 48 hrs by sulforhodamine B assay relative to control; details: read-out: Activity
[35] = test system: UACC-62; experiment: Growth inhibition of human UACC-62 cells incubated for 48 hrs by sulforhodamine B assay; procedure, shortened: as §2

Cc1ccc(NC(=O)c2sc3nc4c(cc3c2N)C(=O)CCC4)cc1C
growth at 0.01 µM [1]: 106% | growth at 0.01 µM [2]: 102% | growth at 0.01 µM [3]: 91% | growth at 0.1 µM [4]: 118% | growth at 0.1 µM [5]: 94% | growth at 0.1 µM [6]: 99% | growth at 0.1 µM [7]: 95% | growth at 0.1 µM [8]: 88% | growth at 1 µM [9]: 57% | growth at 1 µM [10]: 32% | growth at 1 µM [11]: 19% | growth at 1 µM [12]: 22% | growth at 1 µM [13]: -58% | growth at 1 µM [14]: 68% | growth at 1 µM [15]: -11% | growth at 1 µM [16]: 49% | growth at 100 µM [17]: 13% | growth at 100 µM [18]: 7% | growth at 100 µM [19]: 29% | growth at 100 µM [20]: 10% | growth at 100 µM [21]: -46% | growth at 100 µM [22]: -23% | growth at 100 µM [23]: 17% | growth at 100 µM [24]: -1% | GI50 [25]: 0.499 µM | LC50 [25]: > 100 µM | TGI [25]: 26.8 µM | GI50 [26]: 0.673 µM | TGI [26]: > 100 µM | CC50 [26]: > 100 µM | GI50 [27]: 0.272 µM | LC50 (concentration killing 50% of cells) [27]: ≥ 100 µM | TGI [27]: 11.4 µM | GI50 [28]: 0.479 µM | LC50 [28]: > 100 µM | TGI [28]: > 100 µM | GI50 [29]: 0.463 µM | LC50 [29]: > 100 µM | TGI [29]: > 100 µM | GI50 [30]: 0.0239 µM | TGI [30]: > 100 µM | CC50 [30]: > 100 µM | TGI [31]: > 100 µM | CC50 [31]: > 100 µM | GI50 [32]: 0.602 µM | TGI [32]: > 100 µM | CC50 [32]: > 100 µM | GI50 [33]: 0.339 µM | TGI [33]: > 100 µM | CC50 [33]: > 100 µM

CCc1cccc(C)c1NC(=O)c1sc2nc3c(cc2c1N)C(=O)CCC3
growth at 0.01 µM [1]: 96% | growth at 0.01 µM [2]: 101% | growth at 0.01 µM [3]: 96% | growth at 0.1 µM [4]: 89% | growth at 0.1 µM [5]: 96% | growth at 0.1 µM [6]: 104% | growth at 0.1 µM [7]: 97% | growth at 0.1 µM [8]: 90% | growth at 1 µM [9]: 44% | growth at 1 µM [10]: 29% | growth at 1 µM [11]: 17% | growth at 1 µM [12]: 17% | growth at 1 µM [13]: -50% | growth at 1 µM [14]: 62% | growth at 1 µM [15]: -12% | growth at 100 µM [17]: 6% | growth at 100 µM [18]: 7% | growth at 100 µM [19]: 34% | growth at 100 µM [20]: 29% | growth at 100 µM [21]: -13% | growth at 100 µM [34]: 14% | growth at 100 µM [22]: -50% | growth at 100 µM [23]: -4% | growth at 100 µM [24]: -18% | GI50 [25]: 0.403 µM | LC50 [25]: > 100 µM | TGI [25]: ≥ 100 µM | GI50 [26]: 0.593 µM | TGI [26]: > 100 µM | CC50 [26]: > 100 µM | GI50 [27]: 0.278 µM | GI50 [28]: 0.413 µM | LC50 [28]: > 100 µM | TGI [28]: > 100 µM | GI50 [35]: 0.556 µM | LC50 [35]: > 100 µM | TGI [35]: > 100 µM | GI50 [30]: 0.795 µM | TGI [30]: > 100 µM | CC50 [30]: > 100 µM | GI50 [31]: 0.511 µM | TGI [31]: > 100 µM | CC50 [31]: > 100 µM | GI50 [32]: 0.454 µM | TGI [32]: > 100 µM | CC50 [32]: > 100 µM | GI50 [33]: 0.36 µM | TGI [33]: ≥ 100 µM | CC50 [33]: > 100 µM
